In ChEMBL document CHEMBL2146386, “Hispolon attenuates balloon-injured neointimal formation and modulates vascular smooth muscle cell migration via AKT and ERK phosphorylation” (J Nat Prod, 2012):
Values after ≈ are worked out from the molar mass of the structure shown. Active and inactive are the calls of the source. No cut-off for these calls is given here.

Experiments:
[1] = tested on: Rattus norvegicus; assay: Antirestenotic activity in Sprague-Dawley rat assessed as reduction in balloon injury-induced neointimal:[…] area ratio in carotid artery at 10 mg/mL, administered topically measured after 2 weeks by hematoxylin and eosin staining method relative to vehicle-treated control; format: functional; parameters: scale not given: the % may be the effect or the level left
Outline: (§1)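 Male Sprague–Dawley rats (350–400 g) underwent carotid balloon injury, 8 per group: untreated injury control or a 10 or 20 mg/mL solution. Sham controls were included. Vessels were embedded, cut into 10 μm sections and stained with H&E. The neointimal:media area ratio was measured by computerized image analysis. Two separate experiments.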

[2] = tested on: Rattus norvegicus; assay: Antirestenotic activity in Sprague-Dawley rat assessed as reduction in balloon injury-induced neointimal:[…] area ratio in carotid artery at 20 mg/mL, administered topically measured after 2 weeks by hematoxylin and eosin staining method relative to vehicle-treated control; format: functional; parameters: scale not given: the % may be the effect or the level left; outline: as §1
[3] = tested on: A10; assay: Antiproliferative activity against rat A10 cells after 24 hrs by MTT assay; format: cell-based
Outline: (§2)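 A10 rat aortic VSMC seeded at 1 × 10^4 cells/well in DMEM with 10% FBS for 24 h, washed, then exposed for 24 h to 10% FBS alone or serial dilutions (5–40 μg/mL). MTT added (3 mg/mL stock in PBS) for 2 h at 37 °C, formazan dissolved in DMSO, absorbance read at 570 nm. Three separate experiments.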

[4] = tested on: A10; assay: Antiproliferative activity against rat A10 cells at 5 to 25 ug/mL after 24 hrs by MTT assay relative to control; format: cell-based; conditions: a10, 24 h; outline: as §2
[5] = tested on: A10; assay: Antiproliferative activity against rat A10 cells at 30 to 40 ug/mL after 24 hrs by MTT assay relative to control; format: cell-based; conditions: a10, 24 h; outline: as §2
[6] = tested on: A10; assay: Induction of cell cycle arrest in rat A10 cells assessed as S phase cells at 10 to 40 ug/mL after 24 hrs by PI-staining based flow cytometric analysis relative to vehicle-treated control; conditions: a10, 24 h
Outline: (§3)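 A10 VSMC treated 24 h with 10–60 μg/mL in 15% FBS, with […] alone as control. Cells harvested with trypsin-EDTA, fixed in 70% ethanol and stained with propidium iodide plus RNase A and Nonidet P-40 for at least 30 min on ice in the dark. Three experiments.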

[7] = tested on: A10; assay: Induction of apoptosis in rat A10 cells assessed as sub-G1 cells at 10 to 40 ug/mL after 24 hrs by PI-staining based flow cytometric analysis relative to vehicle-treated control; format: cell-based; conditions: a10, 24 h; outline: as §3
[8] = molecular target: Focal adhesion kinase 1 (Rattus norvegicus) (UniProt O35346); assay: Inhibition of FAK-mediated FBS-induced cell migration of rat A10 cells at 10 ug/mL after 18 hrs by scratch-wound assay; format: cell-based
Outline: (§4)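 A10 VSMC (3 × 10^4) grown to 80–90% confluence in six-well plates, and the monolayer centre scraped with a micropipet tip. After a PBS wash, cells were exposed to 10, 15 or 20 μg/mL and photographed at 18 h. Cells crossing lines drawn at the original wound edges were counted in six random fields per triplicate treatment. Three experiments.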

[9] = molecular target: Focal adhesion kinase 1 (Rattus norvegicus) (UniProt O35346); assay: Inhibition of FAK-mediated FBS-induced cell migration of rat A10 cells at 15 ug/mL after 18 hrs by scratch-wound assay; format: cell-based; outline: as §4
[10] = molecular target: Focal adhesion kinase 1 (Rattus norvegicus) (UniProt O35346); assay: Inhibition of FAK-mediated FBS-induced cell migration of rat A10 cells at 20 ug/mL after 18 hrs by scratch-wound assay; format: cell-based; outline: as §4
[11] = molecular target: Focal adhesion kinase 1 (Rattus norvegicus) (UniProt O35346); assay: Inhibition of FAK-mediated FBS-induced migration of rat A10 cells at 15 and 20 ug/mL after 18 hrs by transwell assay; format: cell-based
Outline: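 Trans-well chambers with 6.5 mm polycarbonate filters, 8 μm pores. A10 VSMC (4 × 10^5 mL−1) with 0–20 μg/mL in serum-free DMEM were placed in the upper chamber for 18 h at 37 °C. Cells on the lower filter surface were methanol-fixed, Giemsa-stained and counted at 200× in 10 random fields. Three experiments in duplicate.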

[12] = molecular target: Focal adhesion kinase 1 (Rattus norvegicus) (UniProt O35346); assay: Inhibition of FAK-mediated MMP2 activity in rat A10 cells after 24 hrs by zymographic analysis; format: cell-based
Outline: (§5)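 Culture medium of A10 VSMC treated 24 h was electrophoresed (120 V, 90 min) in 10% SDS-PAGE with 0.1% gelatin. Gels were washed in 2.5% Triton X-100, then incubated overnight (12–15 h) at 37 °C in 40 mM Tris-HCl pH 8.0 with 10 mM CaCl2 and 1% NaN3. Stained with Coomassie blue and destained.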

[13] = molecular target: Focal adhesion kinase 1 (Rattus norvegicus) (UniProt O35346); assay: Inhibition of FAK-mediated […] activity in rat A10 cells after 24 hrs by zymographic analysis; format: cell-based; outline: as §5
[14] = tested on: A10; assay: Upregulation of TIMP1 expression in rat A10 cells after 24 hrs by Western blot analysis; format: functional, cell-based
Outline: (§6)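 A10 VSMC in six-well plates incubated 24 h with 10, 15 and 20 μg/mL in DMEM containing 15% FBS, with 15% FBS as control. Lysed in SDS/DTT buffer at 95 °C. Western blot on PVDF used specific antibodies (p-AKT, PI3K, p-FAK, TIMP-1, TIMP-2), β-actin loading control, ECL detection, and densitometry relative to control as 100%.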

[15] = tested on: A10; assay: Upregulation of TIMP2 expression in rat A10 cells after 24 hrs by Western blot analysis; format: functional, cell-based; outline: as §6
[16] = molecular target: Focal adhesion kinase 1 (Rattus norvegicus) (UniProt O35346); assay: Inhibition of FAK phosphorylation in rat A10 cells after 24 hrs by Western blot analysis; format: cell-based; outline: as §6
[17] = molecular target: Focal adhesion kinase 1 (Rattus norvegicus) (UniProt O35346); assay: Inhibition of FAK-mediated ERK1 phosphorylation in rat A10 cells after 30 mins by Western blot analysis; format: cell-based
Outline: (§7)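 Western blot of A10 VSMC after 30 min exposure to 10, 15 and 20 μg/mL, probed for phosphorylated ERK1/2 alongside total ERK1/2. Serum-stimulated cells served as comparison. ECL detection.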

[18] = molecular target: Focal adhesion kinase 1 (Rattus norvegicus) (UniProt O35346); assay: Inhibition of FAK-mediated ERK2 phosphorylation in rat A10 cells after 30 mins by Western blot analysis; format: cell-based; outline: as §7
[19] = molecular target: Focal adhesion kinase 1 (Rattus norvegicus) (UniProt O35346); assay: Inhibition of FAK in rat A10 cells assessed as inhibition of serum-induced AKT phosphorylation after 24 hrs by Western blot analysis; format: cell-based; outline: as §6
[20] = molecular target: Focal adhesion kinase 1 (Rattus norvegicus) (UniProt O35346); assay: Inhibition of FAK in rat A10 cells assessed as inhibition of serum-induced PI3K expression after 24 hrs by Western blot analysis; format: cell-based; outline: as §6
[21] = tested on: Rattus norvegicus; assay: Antirestenotic activity in Sprague-Dawley rat assessed as reduction in balloon injury-induced PCNA expression in carotid artery at 10 and 20 mg/mL, administered topically measured after 2 weeks by immunohistochemistry

Chain of Focal adhesion kinase 1 (Rattus norvegicus) (O35346 whole entry): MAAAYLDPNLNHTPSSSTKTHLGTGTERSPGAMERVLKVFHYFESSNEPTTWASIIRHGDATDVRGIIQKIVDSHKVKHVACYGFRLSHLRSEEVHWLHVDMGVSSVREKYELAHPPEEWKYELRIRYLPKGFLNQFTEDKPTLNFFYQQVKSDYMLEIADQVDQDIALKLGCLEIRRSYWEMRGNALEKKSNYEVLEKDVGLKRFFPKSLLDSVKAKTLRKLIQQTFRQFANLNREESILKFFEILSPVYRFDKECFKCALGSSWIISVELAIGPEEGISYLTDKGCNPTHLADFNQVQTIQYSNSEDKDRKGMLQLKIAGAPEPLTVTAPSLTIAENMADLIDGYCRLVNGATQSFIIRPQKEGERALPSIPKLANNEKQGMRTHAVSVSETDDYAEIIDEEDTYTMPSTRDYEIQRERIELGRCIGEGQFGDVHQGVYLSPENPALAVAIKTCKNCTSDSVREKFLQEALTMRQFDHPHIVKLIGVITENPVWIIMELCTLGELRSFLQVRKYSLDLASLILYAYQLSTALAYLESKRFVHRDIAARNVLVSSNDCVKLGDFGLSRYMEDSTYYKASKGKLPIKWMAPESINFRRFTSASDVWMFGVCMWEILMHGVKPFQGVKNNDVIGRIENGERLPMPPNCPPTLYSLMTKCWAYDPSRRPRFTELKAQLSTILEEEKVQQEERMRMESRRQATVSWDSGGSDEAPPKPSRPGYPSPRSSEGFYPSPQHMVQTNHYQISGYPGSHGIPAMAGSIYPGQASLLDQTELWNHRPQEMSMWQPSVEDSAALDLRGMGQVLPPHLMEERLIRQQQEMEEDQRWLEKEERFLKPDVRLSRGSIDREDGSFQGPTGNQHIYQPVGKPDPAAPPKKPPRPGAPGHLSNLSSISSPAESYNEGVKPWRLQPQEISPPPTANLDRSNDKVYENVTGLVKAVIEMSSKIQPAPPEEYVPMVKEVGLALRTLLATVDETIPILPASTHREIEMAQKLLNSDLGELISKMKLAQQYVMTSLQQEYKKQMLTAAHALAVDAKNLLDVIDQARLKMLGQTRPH

Structure (SMILES): CC(=O)/C=C(O)/C=C/c1ccc(O)c(O)c1 [HISPOLON]
- Activity [1]: 25%
- Activity [2]: 58%
- IC50 ([3]; Rattus norvegicus, A10, 24 h): 37 µg/mL (≈ 168 µM)
- Activity ([3]; rat, a10, 24 h): Dose-dependent effect
- Activity [4]: < 10%
- Activity [5]: Toxic
- Activity [6]: Non-toxic
- Activity [7]: Non-toxic
- inhibition [8]: 12%
- inhibition [9]: 6.51%
- inhibition [10]: 43.2%
- inhibition [11]: Active
- inhibition [12]: Dose-dependent effect
- inhibition [13]: Dose-dependent effect
- Activity [14]: Dose-dependent effect
- Activity [15]: Dose-dependent effect
- inhibition [16]: Dose-dependent effect
- inhibition [17]: Dose-dependent effect
- inhibition [18]: Dose-dependent effect
- inhibition [19]: Dose-dependent effect
- inhibition [20]: Dose-dependent effect
- Activity [21]: Active
